{"source": "ChEMBL document CHEMBL4715840", "about": "“Antibacterial activity of lipo-α/sulfono-γ-AA hybrid peptides” (Eur J Med Chem, 2020)", "key": {"[1]": {"tested_on": "Staphylococcus aureus", "assay": "Antibacterial activity against methicillin-resistant Staphylococcus aureus ATCC 33591 incubated for 12 to 16 hrs by microtiter method", "assay_type": "functional", "conditions": "time 12-16 hrs", "outline": "(§1)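 Single colony grown overnight at 37 °C in TSB, diluted 100-fold and grown to mid-log phase. Equal volumes of cell suspension and peptide serial dilutions in TSB were combined and incubated 37 °C for 12-16 h. Growth read as absorbance at 600 nm. MIC taken as the lowest concentration inhibiting growth. Three repeats, each in duplicate.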"}, "[2]": {"tested_on": "Staphylococcus epidermidis", "assay": "Antibacterial activity against methicillin-resistant Staphylococcus epidermidis RP62A incubated for 12 to 16 hrs by microtiter method", "assay_type": "functional", "conditions": "time 12-16 hrs", "outline": "as §1"}, "[3]": {"tested_on": "Enterococcus faecalis", "assay": "Antibacterial activity against Enterococcus faecalis ATCC 700802 incubated for 12 to 16 hrs by microtiter method", "assay_type": "functional", "conditions": "time 12-16 hrs", "outline": "(§2)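 Single colonies grown overnight in TSB at 37 °C, diluted 100-fold and grown to mid-log phase. Equal volumes of bacterial suspension and peptide dilutions in TSB mixed and incubated 37 °C for 12-16 h. Growth read as absorbance at 600 nm. MIC taken as lowest concentration inhibiting growth. Three repeats, duplicates each.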"}, "[4]": {"tested_on": "Escherichia coli", "assay": "Antibacterial activity against Escherichia coli ATCC 25922 incubated for 12 to 16 hrs by microtiter method", "assay_type": "functional", "conditions": "time 12-16 hrs", "outline": "as §2"}, "[5]": {"tested_on": "Pseudomonas aeruginosa", "assay": "Antibacterial activity against Pseudomonas aeruginosa ATCC 27853 incubated for 12 to 16 hrs by microtiter method", "assay_type": "functional", "conditions": "time 12-16 hrs", "outline": "as §2"}, "[6]": {"assay": "Hemolytic activity against RBC (unknown origin)", "assay_type": "ADME, cell-based, Erythrocyte", "conditions": "red blood cells (erythrocytes)"}, "[7]": {"assay": "Selectivity index, ratio of HC50 for human RBC to MIC for methicillin-resistant Staphylococcus aureus ATCC 33591", "assay_type": "toxicity", "conditions": "human red blood cells, read-out: Selectivity Index"}, "[8]": {"tested_on": "Staphylococcus aureus", "assay": "Bactericidal activity against methicillin-resistant Staphylococcus aureus ATCC 33591 at 50 ug/ml measured after 10 mins by time-kill assay", "assay_type": "functional, organism-based", "outline": "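Cells grown in TSB at 37 °C to mid-log phase, diluted to 1 × 10^6 CFU/mL, then exposed to peptide at 12.5, 25 or 50 µg/mL for 10 min, 30 min, 1 h and 2 h. Samples diluted 102 to 104-fold and plated. Colonies counted after overnight growth at 37 °C and plotted against exposure time.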"}, "[9]": {"tested_on": "Escherichia coli", "assay": "Bactericidal activity against Escherichia coli ATCC 25922 at 25 to 50 ug/ml measured after 60 mins by time-kill assay", "assay_type": "functional, organism-based", "conditions": "dose 25-50 µg/ml", "outline": "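Mid-log TSB cultures at 37 °C diluted to 1 × 10^6 CFU/mL and exposed to 12.5, 25 or 50 µg/mL peptide for 10 min, 30 min, 1 h and 2 h. Aliquots diluted 102 to 104-fold and plated. Colonies counted after overnight incubation at 37 °C and plotted against exposure time.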"}, "[10]": {"tested_on": "Cell membrane", "assay": "Induction of membrane disruption in methicillin-resistant Staphylococcus aureus ATCC 33591 at 250 ug/ml measured for 30 mins by DiSC35 dye based fluorescence assay", "assay_type": "subcellular", "conditions": "dose 250.0 µg/ml", "outline": "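Mid-log cells washed with 5 mM HEPES and 5 mM glucose. Resuspended at 10^8 CFU/mL in 5 mM glucose, 5 mM HEPES and 100 mM KCl mixed 1:1:1, with 2 µM DiSC3(5), at 37 °C. Fluorescence (ex 622, em 670 nm) followed for 30 min. Peptide at 250 µg/mL added once the minimum was reached, about 20 min. Untreated culture as negative control. At least three repeats in duplicate.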"}, "[11]": {"tested_on": "Cell membrane", "assay": "Induction of membrane disruption in Escherichia coli at 250 ug/ml measured for 30 mins by DiSC35 dye based fluorescence assay", "assay_type": "subcellular", "conditions": "dose 250.0 µg/ml"}, "[12]": {"tested_on": "Cell membrane", "assay": "Induction of membrane disruption in methicillin-resistant Staphylococcus aureus ATCC 33591 at 6 ug/ml measured after 2 hrs by DAPI/propidium iodide staining based fluorescence microscopic analysis", "assay_type": "subcellular", "conditions": "dose 6.0 µg/ml", "outline": "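Mid-log cells exposed to peptide at 37 °C for 2 h. Methods give 10 µg/mL; the legend gives 6 µg/mL. Cells pelleted at 5000g for 15 min and washed in PBS. Stained with PI (5 µg/mL), washed three times in PBS, then stained with DAPI (10 µg/mL), each stain 15 min on ice in the dark. Imaged with a 100X oil objective. Untreated cells as control.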"}, "[13]": {"tested_on": "Cell membrane", "assay": "Induction of membrane disruption in Escherichia coli at 6 ug/ml measured after 2 hrs by DAPI/propidium iodide staining based fluorescence microscopic analysis", "conditions": "dose 6.0 µg/ml", "outline": "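Mid-log bacteria exposed to peptide for 2 h at 37 °C, then centrifuged at 5000g for 15 min and washed with PBS. Stained with PI (5 µg/mL), washed three times in PBS, then stained with DAPI (10 µg/mL), each stain 15 min on ice in the dark. Viewed by fluorescence microscopy with a 100X oil objective.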"}}, "note": "Active and inactive are the calls of the source. The rule behind the calls is not given here."}
{"smiles": "CCCCCCCCCCCCCCCC(=O)N[C@@H](CCCCN)CN(CC(N)=O)S(=O)(=O)Cc1ccccc1", "values": [{"measurement": "MIC", "setting": "[1]", "value": 5, "unit": "µg/mL"}, {"measurement": "MIC", "setting": "[2]", "value": 8, "unit": "µg/mL"}, {"measurement": "MIC", "setting": "[3]", "value": 5, "unit": "µg/mL"}, {"measurement": "MIC", "setting": "[4]", "value": "> 50", "unit": "µg/mL"}, {"measurement": "MIC", "setting": "[5]", "value": "> 50", "unit": "µg/mL"}]}
{"smiles": "CCCCCCCCCCCCCCCC(=O)N[C@@H](CCCCN)C(=O)N[C@@H](CCCCN)CN(CC(N)=O)S(=O)(=O)Cc1ccccc1", "values": [{"measurement": "MIC", "setting": "[1]", "value": 5, "unit": "µg/mL"}, {"measurement": "MIC", "setting": "[2]", "value": 5, "unit": "µg/mL"}, {"measurement": "MIC", "setting": "[3]", "value": 5, "unit": "µg/mL"}, {"measurement": "MIC", "setting": "[4]", "value": 5, "unit": "µg/mL"}, {"measurement": "MIC", "setting": "[5]", "value": 20, "unit": "µg/mL"}]}
{"smiles": "CCCCCCCCCCCCCCCC(=O)N[C@@H](CCCCN)C(=O)N[C@@H](CCCCN)CN(CC(=O)N[C@@H](CCCCN)CN(CC(N)=O)S(=O)(=O)Cc1ccccc1)S(=O)(=O)Cc1ccccc1", "values": [{"measurement": "MIC", "setting": "[1]", "value": 2, "unit": "µg/mL"}, {"measurement": "MIC", "setting": "[2]", "value": 5, "unit": "µg/mL"}, {"measurement": "MIC", "setting": "[3]", "value": 5, "unit": "µg/mL"}, {"measurement": "MIC", "setting": "[4]", "value": 8, "unit": "µg/mL"}, {"measurement": "MIC", "setting": "[5]", "value": 8, "unit": "µg/mL"}, {"measurement": "HC50", "setting": "[6]", "value": 50, "unit": "µg/mL"}, {"measurement": "selectivity ratio", "setting": "[7]", "value": 25}]}
{"smiles": "CCCCCCCCCCCCCC(=O)N[C@@H](CCCCN)C(=O)N[C@@H](CCCCN)CN(CC(N)=O)S(=O)(=O)Cc1ccccc1", "values": [{"measurement": "MIC", "setting": "[1]", "value": 5, "unit": "µg/mL"}, {"measurement": "MIC", "setting": "[2]", "value": 5, "unit": "µg/mL"}, {"measurement": "MIC", "setting": "[3]", "value": 5, "unit": "µg/mL"}, {"measurement": "MIC", "setting": "[4]", "value": 2, "unit": "µg/mL"}, {"measurement": "MIC", "setting": "[5]", "value": 5, "unit": "µg/mL"}, {"measurement": "HC50", "setting": "[6]", "value": 125, "unit": "µg/mL"}, {"measurement": "selectivity ratio", "setting": "[7]", "value": 25}, {"measurement": "Activity", "setting": "[8]", "value": "Active"}, {"measurement": "Activity", "setting": "[9]", "value": "Active"}, {"measurement": "Activity", "setting": "[10]", "value": "Active"}, {"measurement": "Activity", "setting": "[11]", "value": "Active"}, {"measurement": "Activity", "setting": "[12]", "value": "Active"}, {"measurement": "Activity", "setting": "[13]", "value": "Active"}]}
{"smiles": "CCCCCCCCCCCCCC(=O)N[C@@H](CCCCN)C(=O)N[C@@H](CCCCN)CN(CC(=O)N[C@@H](CCCCN)CN(CC(N)=O)S(=O)(=O)Cc1ccccc1)S(=O)(=O)Cc1ccccc1", "values": [{"measurement": "MIC", "setting": "[1]", "value": 2, "unit": "µg/mL"}, {"measurement": "MIC", "setting": "[2]", "value": 5, "unit": "µg/mL"}, {"measurement": "MIC", "setting": "[3]", "value": 8, "unit": "µg/mL"}, {"measurement": "MIC", "setting": "[4]", "value": 5, "unit": "µg/mL"}, {"measurement": "MIC", "setting": "[5]", "value": 5, "unit": "µg/mL"}, {"measurement": "HC50", "setting": "[6]", "value": 100, "unit": "µg/mL"}, {"measurement": "selectivity ratio", "setting": "[7]", "value": 50}]}
{"smiles": "CCCCCCCCCCCCCCCCNC(=O)CN(C[C@@H](N)CCCCN)S(=O)(=O)Cc1ccccc1", "values": [{"measurement": "MIC", "setting": "[1]", "value": 5, "unit": "µg/mL"}, {"measurement": "MIC", "setting": "[2]", "value": 20, "unit": "µg/mL"}, {"measurement": "MIC", "setting": "[3]", "value": 5, "unit": "µg/mL"}, {"measurement": "MIC", "setting": "[4]", "value": 5, "unit": "µg/mL"}, {"measurement": "MIC", "setting": "[5]", "value": "> 50", "unit": "µg/mL"}]}
{"smiles": "CCCCCCCCCCCCCCCC(=O)N[C@@H](CCCCN)CN(CC(=O)N[C@@H](CCCCN)CN(CC(N)=O)S(=O)(=O)Cc1ccccc1)S(=O)(=O)Cc1ccccc1", "values": [{"measurement": "MIC", "setting": "[1]", "value": 8, "unit": "µg/mL"}, {"measurement": "MIC", "setting": "[2]", "value": 20, "unit": "µg/mL"}, {"measurement": "MIC", "setting": "[3]", "value": 8, "unit": "µg/mL"}, {"measurement": "MIC", "setting": "[4]", "value": "> 50", "unit": "µg/mL"}, {"measurement": "MIC", "setting": "[5]", "value": "> 50", "unit": "µg/mL"}]}
{"smiles": "CCCCCCCCCC(=O)N[C@@H](CCCCN)C(=O)N[C@@H](CCCCN)CN(CC(N)=O)S(=O)(=O)Cc1ccccc1", "values": [{"measurement": "MIC", "setting": "[1]", "value": "> 50", "unit": "µg/mL"}, {"measurement": "MIC", "setting": "[2]", "value": "> 50", "unit": "µg/mL"}, {"measurement": "MIC", "setting": "[3]", "value": "> 50", "unit": "µg/mL"}, {"measurement": "MIC", "setting": "[4]", "value": "> 50", "unit": "µg/mL"}, {"measurement": "MIC", "setting": "[5]", "value": "> 50", "unit": "µg/mL"}]}
{"smiles": "CCCCCCCCCCCC(=O)N[C@@H](CCCCN)C(=O)N[C@@H](CCCCN)CN(CC(N)=O)S(=O)(=O)Cc1ccccc1", "values": [{"measurement": "MIC", "setting": "[1]", "value": 20, "unit": "µg/mL"}, {"measurement": "MIC", "setting": "[2]", "value": 20, "unit": "µg/mL"}, {"measurement": "MIC", "setting": "[3]", "value": "> 50", "unit": "µg/mL"}, {"measurement": "MIC", "setting": "[4]", "value": 5, "unit": "µg/mL"}, {"measurement": "MIC", "setting": "[5]", "value": 8, "unit": "µg/mL"}]}
{"smiles": "CCCCCCCCCCCCCCCCCC(=O)N[C@@H](CCCCN)C(=O)N[C@@H](CCCCN)CN(CC(N)=O)S(=O)(=O)Cc1ccccc1", "values": [{"measurement": "MIC", "setting": "[1]", "value": 2, "unit": "µg/mL"}, {"measurement": "MIC", "setting": "[2]", "value": 20, "unit": "µg/mL"}, {"measurement": "MIC", "setting": "[3]", "value": 5, "unit": "µg/mL"}, {"measurement": "MIC", "setting": "[4]", "value": "> 50", "unit": "µg/mL"}, {"measurement": "MIC", "setting": "[5]", "value": "> 50", "unit": "µg/mL"}]}
{"smiles": "CCCCCCCCCCCCCCCCNC(=O)CN(C[C@H](CCCCN)NC(=O)[C@@H](N)CCCCN)S(=O)(=O)Cc1ccccc1", "values": [{"measurement": "MIC", "setting": "[1]", "value": 5, "unit": "µg/mL"}, {"measurement": "MIC", "setting": "[2]", "value": 20, "unit": "µg/mL"}, {"measurement": "MIC", "setting": "[3]", "value": 5, "unit": "µg/mL"}, {"measurement": "MIC", "setting": "[4]", "value": 5, "unit": "µg/mL"}, {"measurement": "MIC", "setting": "[5]", "value": "> 50", "unit": "µg/mL"}]}
